pEC50: −log10 of the molar value. Calls of active or inactive are those of the source. No cut-off for these calls is given here.
Legend:
Format in all cases: cell-based
THP-1 [1] = assay: Induction of type-1 IFN signalling in human THP-1 cells assessed as increase in type-1 interferon-induced ISG54-ISRE promoter activity by measuring increase in transcriptional activity of luciferase reporter gene at 40 uM by secreted luciferase reporter gene assay relative to control; conditions: filed as activator
How it was run: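 THP-1 monocytes carry an ISRE reporter (ISG54 minimal promoter with five ISRE elements) that drives a secreted luciferase. Each compound was tested at 40 μM. Luminescence was read and expressed as relative units normalized to a DMSO control, as mean ± standard deviation.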

[2] = Cytotoxicity against human THP-1 cells assessed as cell viability at 40 uM relative to control; conditions: read-out: Activity
How it was run: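 THP-1 viability was measured in parallel with the ISRE reporter readout after treatment with 40 μM of each compound. Results are given as mean ± standard deviation.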

THP-1 [3] = assay: Induction of type-1 IFN signalling in human THP-1 cells assessed as increase in IFNbeta secretion at 20 uM by ELISA; conditions: filed as activator
How it was run: (§1)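 IFNβ and IP-10 released extracellularly from treated THP-1 cells were quantified by ELISA.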

THP-1 [4] = assay: Induction of type-1 IFN signalling in human THP-1 cells assessed as increase in IP-10 secretion at 20 uM by ELISA; conditions: filed as activator; how it was run: as §1
THP-1 [5] = assay: Induction of type-1 IFN signalling in human THP-1 cells assessed as increase in IFN-stimulated IFNbeta mRNA expression at 50 uM by qPCR analysis; conditions: filed as activator
THP-1 [6] = assay: Induction of type-1 IFN signalling in human THP-1 cells assessed as increase in IFN-stimulated CXCL10 mRNA expression at 50 uM by qPCR analysis; conditions: filed as activator
THP-1 [7] = assay: Induction of type-1 IFN signalling in human THP-1 cells assessed as increase in IFN-stimulated IRF7 mRNA expression at 50 uM by qPCR analysis; conditions: filed as activator
THP-1 [8] = assay: Induction of type-1 IFN signalling in human THP-1 cells assessed as increase in IFN-stimulated IFIT3 mRNA expression at 50 uM by qPCR analysis; conditions: filed as activator
THP-1 [9] = assay: Induction of type-1 IFN signalling in human THP-1 cells assessed as increase in IFN-stimulated OAS1 mRNA expression at 50 uM by qPCR analysis; conditions: filed as activator
[10] = Induction of type-1 IFN signalling in human THP-1 cells assessed as increase in type-1 IFN-induced ISG54-ISRE promoter activity by measuring increase in transcriptional activity of luciferase reporter gene by secreted luciferase reporter gene assay
How it was run: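 The THP-1 secreted-luciferase ISRE reporter (ISG54 minimal promoter plus five ISREs) was tested across a dose range. Luminescence was read as fold change over control. EC50 was calculated and Emax was interpolated from the dose-response curve.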

THP-1 [11] = assay: Cytotoxicity against human THP-1 cells assessed as cell viability at 2.5 to 40 uM; conditions: thp-1, 40 µM, dose 2.5-40 µM
How it was run: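 THP-1 viability was tested across a range of treatment concentrations up to 40 µM, alongside the ISRE reporter dose-response.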

| Compound | Activity (THP-1 [1]) [RU] | viability at 40 µM [2] [%] | further results |
| --- | --- | --- | --- |
| O=C(Nc1ccc([N+](=O)[O-])cc1)N1CCN(c2cccc(Cl)c2Cl)CC1 | 1 | 90 |  |
| O=C(Cc1cc(F)c(F)cc1F)N1CCN(c2cccc(Cl)c2Cl)CC1 | 2.8 | 101 |  |
| O=C(Nc1cccc(OC(F)(F)F)c1)N1CCN(c2cccc(Cl)c2Cl)CC1 | 3 | 70 |  |
| CC(C)NC(=S)N1CCN(c2cccc(Cl)c2Cl)CC1 | 1.2 | 84 |  |
| O=C(c1ccc(Cl)cc1Cl)N1CCN(c2cccc(Cl)c2Cl)CC1 | 2.3 | 86 |  |
| O=C(Nc1ccc(F)cc1)N1CCN(c2cccc(Cl)c2Cl)CC1 | 2.1 | 95 |  |
| Fc1ccc(NC(=S)N2CCN(c3cccc(Cl)c3Cl)CC2)cc1 | 1.3 | 81 |  |
| COc1ccc(C(=O)N2CCN(c3cccc(Cl)c3Cl)CC2)cc1 | 3.7 | 81 |  |
| O=C(c1cccc(C(F)(F)F)c1)N1CCN(c2cccc(Cl)c2Cl)CC1 | 2.8 | 105 |  |
| O=[N+]([O-])c1ccc(NC(=S)N2CCN(c3cccc(Cl)c3Cl)CC2)cc1 | 1.1 | 97 |  |
| S=C(Nc1ccc(Cl)cc1)N1CCN(c2cccc(Cl)c2Cl)CC1 | 1.2 | 99 |  |
| CCCCCCCCCCCCC(=O)N1CCN(c2cccc(Cl)c2Cl)CC1 | 1.3 | 89 |  |
| O=C(Nc1cccc(C(F)(F)F)c1)N1CCN(c2cccc(Cl)c2Cl)CC1 | 3.3 | 76 |  |
| S=C(Nc1cccc(Br)c1)N1CCN(c2cccc(Cl)c2Cl)CC1 | 1.5 | 85 |  |
| O=C(Nc1ccc(C(F)(F)F)cc1)N1CCN(c2cccc(Cl)c2Cl)CC1 | 3.9 | 61 |  |
| O=C(CCc1ccccc1C(F)(F)F)N1CCN(c2cccc(Cl)c2Cl)CC1 | 2.5 | 96 |  |
| O=C(Nc1ccc(OC(F)(F)F)cc1)N1CCN(c2cccc(Cl)c2Cl)CC1 | 4.2 | 96 |  |
| S=C(Nc1ccc(Br)cc1)N1CCN(c2cccc(Cl)c2Cl)CC1 | 0.4 | 46 |  |
| COc1cc(OC)cc(C(=O)N2CCN(c3cccc(Cl)c3Cl)CC2)c1 | 1.9 | 83 |  |
| COc1cccc(NC(=O)N2CCN(c3cccc(Cl)c3Cl)CC2)c1 | 2.7 | 87 |  |
| Cc1cc([N+](=O)[O-])ccc1C(=O)N1CCN(c2cccc(Cl)c2Cl)CC1 | 1.4 | 84 |  |
| O=C(c1cnccn1)N1CCN(c2cccc(Cl)c2Cl)CC1 | 2.5 | 89 |  |
| O=C(c1ccc(C(F)(F)F)cc1)N1CCN(c2cccc(Cl)c2Cl)CC1 | 1.8 | 90 |  |
| COc1ccc(NC(=O)N2CCN(c3cccc(Cl)c3Cl)CC2)cc1 | 3.3 | 98 |  |
| COc1cc(CC(=O)N2CCN(c3cccc(Cl)c3Cl)CC2)cc(OC)c1OC | 5.2 | 98 | Activity (THP-1 [3]): Active; Activity (THP-1 [4]): Active; Activity (THP-1 [5]): Active; Activity (THP-1 [6]): Active; Activity (THP-1 [7]): Active; Activity (THP-1 [8]): Active; Activity (THP-1 [9]): Active; pEC50 [10]: 4.88; Activity (THP-1 [11]): Non-Toxic |
